Values after ≈ are worked out from the molar mass of the structure shown.
Assays:
Format in all cases: functional
[1] = test system: Chromobacterium violaceum; test: Antibacterial activity against gram negative Chromobacterium violaceum(MTCC 2656)
Method in brief: (§1)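 MIC determined by broth dilution per NCCL standards; test panel comprised Gram-positive Bacillus subtilis (MTCC 441), Bacillus sphaericus (MTCC 11), Staphylococcus aureus (MTCC 96) and Gram-negative Chromobacterium violaceum (MTCC 2656), Klebsiella aerogenes (MTCC 39), Pseudomonas aeruginosa (MTCC 741); highest concentration tested 200 μg/ml; penicillin and streptomycin run under identical conditions as reference agents.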

Bacillus subtilis = test: Antibacterial activity against gram positive Bacillus subtilis MTCC 441; method in brief: as §1
[2] = test system: Lysinibacillus sphaericus; test: Antibacterial activity against gram positive Bacillus sphaericus (MTCC 11)
Method in brief: (§2)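 MICs were determined by broth dilution following National Committee for Clinical Laboratory (NCCL) standards. The same conditions were used for penicillin and streptomycin as reference agents.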

Staphylococcus aureus = test: Antibacterial activity against gram positive Staphylococcus aureus(MTCC 96); method in brief: as §1
Klebsiella aerogenes = test: Antibacterial activity against gram negative Klebsiella aerogenes(MTCC 39); method in brief: as §1
Pseudomonas aeruginosa = test: Antibacterial activity against gram negative Pseudomonas aeruginosa (MTCC 741); method in brief: as §2

SMILES	MIC [1] [µg/mL]	MIC (Bacillus subtilis) [µg/mL]	MIC [2] [µg/mL]	MIC (Staphylococcus aureus) [µg/mL]	MIC (Klebsiella aerogenes) [µg/mL]	MIC (Pseudomonas aeruginosa) [µg/mL]
CN(C)CCCCCCOc1cc(O)c2c(=O)cc(-c3ccccc3)oc2c1	25 (≈ 65.5 µM)	12.5 (≈ 32.8 µM)	12.5 (≈ 32.8 µM)	25 (≈ 65.5 µM)	25 (≈ 65.5 µM)	
O=c1cc(-c2ccccc2)oc2cc(OCCCCCCN3CCOCC3)cc(O)c12	25 (≈ 59 µM)	25 (≈ 59 µM)	25 (≈ 59 µM)	25 (≈ 59 µM)	25 (≈ 59 µM)	
CN(C)CCCOc1cc(O)c2c(=O)cc(-c3ccccc3)oc2c1	12.5 (≈ 36.8 µM)	25 (≈ 73.7 µM)	12.5 (≈ 36.8 µM)	12.5 (≈ 36.8 µM)	25 (≈ 73.7 µM)	
O=c1cc(-c2ccccc2)oc2cc(OCCCCN3CCOCC3)cc(O)c12	6.25 (≈ 15.8 µM)	6.25 (≈ 15.8 µM)	6.25 (≈ 15.8 µM)	12.5 (≈ 31.6 µM)	12.5 (≈ 31.6 µM)	
O=c1cc(-c2ccccc2)oc2cc(OCCCCCCN3CCCCC3)cc(O)c12	25 (≈ 59.3 µM)	25 (≈ 59.3 µM)	12.5 (≈ 29.7 µM)	25 (≈ 59.3 µM)	25 (≈ 59.3 µM)	
CN1CCN(CCCOc2cc(O)c3c(=O)cc(-c4ccccc4)oc3c2)CC1	12.5 (≈ 31.7 µM)	12.5 (≈ 31.7 µM)	12.5 (≈ 31.7 µM)	25 (≈ 63.4 µM)	25 (≈ 63.4 µM)	
O=c1cc(-c2ccccc2)oc2cc(OCCCN3CCCCC3)cc(O)c12	6.25 (≈ 16.5 µM)	25 (≈ 65.9 µM)	12.5 (≈ 32.9 µM)	12.5 (≈ 32.9 µM)	25 (≈ 65.9 µM)	
CN1CCN(CCCCOc2cc(O)c3c(=O)cc(-c4ccccc4)oc3c2)CC1	6.25 (≈ 15.3 µM)	25 (≈ 61.2 µM)	6.25 (≈ 15.3 µM)	12.5 (≈ 30.6 µM)	12.5 (≈ 30.6 µM)	
O=c1cc(-c2ccccc2)oc2cc(OCCCCN3CCCCC3)cc(O)c12	6.25 (≈ 15.9 µM)	12.5 (≈ 31.8 µM)	12.5 (≈ 31.8 µM)	25 (≈ 63.5 µM)	25 (≈ 63.5 µM)	
CN(C)CCCCOc1cc(O)c2c(=O)cc(-c3ccccc3)oc2c1	12.5 (≈ 35.4 µM)	6.25 (≈ 17.7 µM)	6.25 (≈ 17.7 µM)	25 (≈ 70.7 µM)	25 (≈ 70.7 µM)	
O=c1cc(-c2ccccc2)oc2cc(OCCCN3CCOCC3)cc(O)c12	12.5 (≈ 32.8 µM)	12.5 (≈ 32.8 µM)	12.5 (≈ 32.8 µM)	25 (≈ 65.5 µM)	25 (≈ 65.5 µM)	
CN1CCN(CCCCCCOc2cc(O)c3c(=O)cc(-c4ccccc4)oc3c2)CC1	12.5 (≈ 28.6 µM)	25 (≈ 57.3 µM)	25 (≈ 57.3 µM)	12.5 (≈ 28.6 µM)	25 (≈ 57.3 µM)	
O=c1cc(-c2ccccc2)oc2cc(O)cc(O)c12 [CHRYSIN]	25 (≈ 98.3 µM)	50 (≈ 197 µM)	25 (≈ 98.3 µM)	50 (≈ 197 µM)	50 (≈ 197 µM)	
CC1(C)S[C@@H]2[C@H](NC(=O)Cc3ccccc3)C(=O)N2[C@H]1C(=O)O [PENICILLIN G]	12.5 (≈ 37.4 µM)	1.56 (≈ 4.67 µM)	3.12 (≈ 9.35 µM)	1.56 (≈ 4.67 µM)	6.25 (≈ 18.7 µM)	6.25 (≈ 18.7 µM)
CN[C@@H]1[C@H](O[C@H]2[C@H](O[C@H]3[C@H](O)[C@@H](O)[C@H](N=C(N)N)[C@@H](O)[C@@H]3N=C(N)N)O[C@@H](C)[C@]2(O)C=O)O[C@@H](CO)[C@H](O)[C@H]1O [STREPTOMYCIN]	3.12 (≈ 5.37 µM)	6.25 (≈ 10.7 µM)	12.5 (≈ 21.5 µM)	6.25 (≈ 10.7 µM)	1.56 (≈ 2.69 µM)	1.56 (≈ 2.69 µM)

Reference: ChEMBL document CHEMBL1148560, “Synthesis and biological evaluation of novel C (7) modified chrysin analogues as antibacterial agents” (2006)
